The values below come from ChEMBL document CHEMBL1126169, “8-Polycycloalkyl-1,3-dipropylxanthines as potent and selective antagonists for A1-adenosine receptors” (J Med Chem, 1992).

Assay [1] deals with T1, Adenosine receptor A1 (Cavia porcellus, UniProt P47745).
T1 sequence (P47745 whole entry): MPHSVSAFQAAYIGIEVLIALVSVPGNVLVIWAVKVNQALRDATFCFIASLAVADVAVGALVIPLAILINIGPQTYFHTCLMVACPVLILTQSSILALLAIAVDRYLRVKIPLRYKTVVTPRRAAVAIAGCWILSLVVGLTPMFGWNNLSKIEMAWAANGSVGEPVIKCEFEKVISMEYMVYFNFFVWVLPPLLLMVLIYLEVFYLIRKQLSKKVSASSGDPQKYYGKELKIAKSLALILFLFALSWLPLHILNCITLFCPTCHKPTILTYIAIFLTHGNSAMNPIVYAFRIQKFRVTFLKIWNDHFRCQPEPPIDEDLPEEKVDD
Kind of assay: Binding affinity against adenosine A1 receptor using N6-[3H]cyclohexyladenosine as radioligand in guinea pig forebrain membranes. The format is cell membranes, Brain membranes.

The target in assay [2] is T2, Adenosine A2 receptor (Rattus norvegicus, UniProt P29276+P30543). Briefly: Binding affinity against adenosine A2 receptor using N-[3H]-ethyladenosin-5''-uronamide as radioligand in rat striatal membranes. It counts as cell membranes.
Assay [3] deals with T1, Adenosine receptor A1. Kind of assay: Inhibition of N6-[3H]cyclohexyladenosine binding to guinea pig forebrain membrane Adenosine A1 receptor.
A short description of assay [4]: Binding affinity against adenylate cyclase using N-[3H]-ethyl adenosine-5-uronamide as radioligand in human platelet membranes. It counts as cell membranes.
Assay [5] can be described thus: Inhibitory activity against adenylate cyclase using (R)-N6-(2-[3H]-phenyl-1-methylethyladenosine as radioligand in rat adipocytes. The format is cell-based.
The target in assay [6] is Adenosine receptor A1 (Rattus norvegicus) (UniProt P25099). Briefly: Binding affinity against adenosine A1 receptor using N6-[3H]cyclohexyladenosine as radioligand in rat brain membranes.
Assay [7] has as its target T1, Adenosine receptor A1. Kind of assay: Binding affinity against Adenosine A1 receptor using N6-[3H]cyclohexyladenosine in guinea pig membranes. The format is cell membranes.
Assay [8] concerns the target T1, Adenosine receptor A1. Briefly: Binding affinity against Adenosine A1 receptor using N6-[3H]cyclohexyladenosine in guinea pig forebrain membranes. It counts as cell membranes, Brain membranes. The method in brief: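 Guinea pig forebrain membranes in 50 mM Tris-HCl pH 7.7, pretreated with adenosine deaminase (2.0 units/mL, 30 min, 37 °C), 10 mg tissue per tube. Incubated with 1.1 nM [3H]cyclohexyladenosine, final DMSO <0.9%, for 90 min at 25 °C, then GF/C filtration and scintillation counting. Nonspecific binding defined with 10 µM R-PIA.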

The target in assay [9] is T2, Adenosine A2 receptor. Briefly: Binding affinity against Adenosine A2 receptor using N-[3H]-ethyladenosin-5''-uronamide in rat striatal membranes. The format is cell membranes, Striatum, Membrane.
The target of assay [10] is T3, Adenosine receptor A1 (Rattus norvegicus, UniProt P25099).
T3 sequence (P25099 whole entry): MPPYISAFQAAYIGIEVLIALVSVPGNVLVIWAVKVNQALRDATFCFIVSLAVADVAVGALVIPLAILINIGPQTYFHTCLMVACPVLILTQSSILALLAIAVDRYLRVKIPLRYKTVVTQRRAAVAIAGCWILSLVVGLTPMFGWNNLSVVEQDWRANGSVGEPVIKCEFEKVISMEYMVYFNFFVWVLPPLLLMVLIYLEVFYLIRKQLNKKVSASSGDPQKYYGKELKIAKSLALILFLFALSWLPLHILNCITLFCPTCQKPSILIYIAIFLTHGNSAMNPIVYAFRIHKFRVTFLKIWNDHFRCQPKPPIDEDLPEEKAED
Kind of assay: Binding affinity against Adenosine A1 receptor using N6-[3H]cyclohexyladenosine in rat brain membranes. The format is cell membranes. The method in brief: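 Rat forebrain membranes were prepared like the guinea pig tissue. Tissue was homogenized in ice-cold 50 mM Tris-HCl pH 7.7, centrifuged at 50000g and washed. It was treated with ADA (2.0 units/mL) for 30 min at 37 °C, then used at 10 mg tissue/mL. Duplicate curves used five or more concentrations; IC50 from logit-log plots was converted to Ki by Cheng-Prusoff.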

The structures appear in SMILES notation.

For `CCCn1c(=O)c2nc(-c3ccco3)[nH]c2n(CCC)c1=O`, the results for the inhibitory constant (Ki) at Adenosine receptor A1 [1] and on Adenosine A2 receptor [2] were 560 nM and 530 nM, respectively. On to `CC(C)(C)CNc1ncnc2c1ncn2C1O[C@H](CO)[C@@H](O)[C@H]1O` (some centres not stated), for which the Ki – broadly, the dissociation constant of the complex between target and ligand, obtained from inhibition or displacement – at Adenosine receptor A1 [1] came out at 17 nM. For `CCCn1c(=O)c2nc(-c3cc4ccccc4o3)[nH]c2n(CCC)c1=O`, the inhibitory constant (Ki) was over 10000 nM at Adenosine receptor A1 [1] and 1200 nM on Adenosine A2 receptor [2]. Molecule `OC[C@H]1OC(n2cnc3c(NC(C4CC4)C4CC4)ncnc32)[C@H](O)[C@@H]1O` (some centres not stated) showed an inhibitory constant (Ki) on Adenosine receptor A1 [3] of 0.75 nM.

On Adenosine receptor A1 [1], `CC(C)(C)Nc1ncnc2c1ncn2C1O[C@H](CO)[C@@H](O)[C@H]1O` (some centres not stated) displayed a Ki of 20 nM. Same read-out and setting: the same measure for `Cn1c(=O)c2[nH]c(C34CC5CC(CC3C5)C4)nc2n(C)c1=O`: 41 nM. Regarding `CCCn1c(=O)c2nc(-c3cccs3)[nH]c2n(CCC)c1=O`, the inhibitory constant (Ki) on Adenosine receptor A1 [1] came out at 210 nM; at Adenosine A2 receptor [2] it was 1900 nM. For the molecule `CCCn1c(=O)c2nc(C(O)(CC)CC)[nH]c2n(CCC)c1=O`, the inhibition constant Ki on Adenosine receptor A1 [1] amounted to 170 nM; at Adenosine A2 receptor [2], 12000 nM. The matching figures for `CCCn1c(=O)c2nc([C@@H]3CC4CCC3C4)[nH]c2n(CCC)c1=O` (some centres not stated): 3.8 nM and 440 nM.

At Adenosine receptor A1 [1], `CC(C)Nc1ncnc2c1ncn2[C@@H]1O[C@H](CO)[C@@H](O)[C@H]1O` displayed a Ki of 1.9 nM. The molecule `CC[C@H](C)Nc1ncnc2c1ncn2C1O[C@H](CO)[C@@H](O)[C@H]1O` (single isomer, unassigned) showed an inhibition constant (Ki) on Adenosine receptor A1 [3] of 0.8 nM. `CCCn1c(=O)c2nc([C@@H]3CC4C=CC3C4)[nH]c2n(CCC)c1=O` (some centres not stated): the values for the Ki on Adenosine receptor A1 [1] and at Adenosine A2 receptor [2] were 4.3 nM and 480 nM, respectively. In turn, `CCCC(CCC)Nc1ncnc2c1ncn2C1O[C@H](CO)[C@@H](O)[C@H]1O` (some centres not stated) came in with a Ki at Adenosine receptor A1 [1] of 3.3 nM. Regarding `Cn1c(=O)c2[nH]cnc2n(C)c1=O`, the Kb was determined as 5.7 µM in [4] and 4800 nM in [5]. `CCC(CC)Nc1ncnc2c1ncn2C1O[C@H](CO)[C@@H](O)[C@H]1O` (some centres not stated) had a Ki in assay [6] of 0.75 nM. In turn, `OC[C@H]1OC(n2cnc3c(NC45C[C@H]6C[C@@H](C4)C[C@@H](C5)C6)ncnc32)[C@H](O)[C@@H]1O` (some centres not stated) displayed a Ki on Adenosine receptor A1 [1] of 73 nM.

`CCCn1c(=O)c2nc(-c3cc4ccccc4s3)[nH]c2n(CCC)c1=O`: the Ki on Adenosine receptor A1 [1] and at Adenosine A2 receptor [2] was over 100000 nM in each case. For the molecule `CCCn1c(=O)c2nc(C(C)(C)CCC)[nH]c2n(CCC)c1=O`, the inhibitory constant (Ki) was determined as 25 nM at Adenosine receptor A1 [1] and 2200 nM at Adenosine A2 receptor [2]. The matching figures for `CCCn1c(=O)c2nc(-c3csc(C)n3)[nH]c2n(CCC)c1=O`: 410 nM and 2300 nM. The molecule `CCCn1c(=O)c2nc(-c3cnsn3)[nH]c2n(CCC)c1=O` showed a Ki at Adenosine A2 receptor [2] of over 10000 nM. `CCCn1c(=O)c2[nH]c(C[C@H]3CC4CCC3C4)nc2n(CCC)c1=O` (some centres not stated) came in with an inhibition constant (Ki) on Adenosine receptor A1 [1] of 80 nM. Still for that read-out and setting: the result for `CCCCn1c(=O)c2nc(C34CC5CC(CC3C5)C4)[nH]c2n(CCCC)c1=O` reads 10 nM. In the case of `CCCn1c(=O)c2nc(CC34C[C@H]5C[C@@H](C3)C[C@@H](C4)C5)[nH]c2n(CCC)c1=O`, the inhibitory constant (Ki) on Adenosine receptor A1 [1] is 880 nM; on Adenosine A2 receptor [2], over 100000 nM. For the molecule `CC(C)Cn1c(=O)n(C)c(=O)c2[nH]c(C34CC5CC(CC3C5)C4)nc21`, the affinity on Adenosine receptor A1 [3] corresponds to a Ki of 15 nM. Consider `CCCn1c(=O)c2nc(C(C)(C)C)[nH]c2n(CCC)c1=O`, for which the Ki stood at 31 nM on Adenosine receptor A1 [1] and 2300 nM on Adenosine A2 receptor [2].

Turning to `CCCn1c(=O)c2nc(-c3nn[nH]n3)[nH]c2n(CCC)c1=O`, the Ki at Adenosine receptor A1 [1] is over 10000 nM; at Adenosine A2 receptor [2], over 100000 nM. With `CCCn1c(=O)c2nc(C3C(C)(C)CCC3(C)C)[nH]c2n(CCC)c1=O`, the inhibitory constant (Ki) on Adenosine A2 receptor [2] is given as over 100000 nM.

As to `CCCn1c(=O)c2nc[nH]c2n(CCC)c1=O`, the results for the Ki on Adenosine receptor A1 [3] and at Adenosine receptor A1 [7] were 1400 nM and 1000 nM, respectively. The same molecule returned a Kb in assay [5] of 940 nM. Take `CC[C@@H](C)Nc1ncnc2c1ncn2[C@@H]1O[C@H](CO)[C@@H](O)[C@H]1O`: the affinity at Adenosine receptor A1 [3] corresponds to a Ki of 1.3 nM.

Consider `CCCn1c(=O)c2nc([C@H]3CC4C=CC3C4)[nH]c2n(CCC)c1=O` (some centres not stated), for which the results for the Ki at Adenosine receptor A1 [1] and on Adenosine A2 receptor [2] were 3.4 nM and 210 nM, respectively. In the case of `CCCn1c(=O)c2nc(C3Cc4ccccc4C3)[nH]c2n(CCC)c1=O`, the Ki worked out at 220 nM on Adenosine receptor A1 [1] and 1700 nM on Adenosine A2 receptor [2]. With `CC1(Nc2ncnc3c2ncn3C2O[C@H](CO)[C@@H](O)[C@H]2O)CCCCC1` (some centres not stated), the Ki in assay [6] came out at 70 nM. As for `CCCn1c(=O)c2nc(C(C)(O)CC)[nH]c2n(CCC)c1=O` (configuration not stated), the Ki was found to be 240 nM on Adenosine receptor A1 [1] and 21000 nM at Adenosine A2 receptor [2]. As for `OC[C@H]1OC(n2cnc3c(NCC4CC4)ncnc32)[C@H](O)[C@@H]1O` (some centres not stated), the affinity in assay [6] corresponds to a Ki of 0.75 nM.

As for `Cn1c(=O)c2c(ncn2C)n(C)c1=O` [CAFFEINE], at Adenosine receptor A1 [1], affinity was put at a Ki of 100000 nM. As for `CCCn1c(=O)c2nc(-c3cnns3)[nH]c2n(CCC)c1=O`, the Ki on Adenosine receptor A1 [8] was 4.4 µM; at Adenosine A2 receptor [9] it was over 10 µM. As for `OC[C@H]1O[C@@H](n2cnc3c(NC4CC5CCC4C5)ncnc32)[C@H](O)[C@@H]1O` (some centres not stated), the inhibitory constant (Ki) was 0.7 nM at Adenosine receptor A1 [3] and 0.91 nM on Adenosine receptor A1 [10]. With `CCCn1c(=O)c2nc(C3c4ccccc4-c4ccccc43)[nH]c2n(CCC)c1=O`, the inhibition constant Ki at Adenosine receptor A1 [8] was 2.9 µM; on Adenosine A2 receptor [9], over 100 µM. As for `CCCn1c(=O)[nH]c(=O)c2[nH]c(C34CC5CC(CC3C5)C4)nc21`, the figures for the inhibition constant Ki on Adenosine receptor A1 [3] and on Adenosine A2 receptor [9] were 370 nM and over 100 µM, respectively.

Regarding `CCCn1c(=O)c2[nH]c(C34C[C@H]5C[C@@H](C3)C[C@@H](C4)C5)nc2n(CCC)c1=O`, at Adenosine receptor A1 [1], the Ki turned out to be 13 nM.

On Adenosine receptor A1 [3], `CCCn1c(=O)c2nc(C3CC4CCC3C4)[nH]c2n(CCC)c1=O` (configuration not stated) gave an inhibition constant Ki of 4.4 nM. On to `CCCn1c(=O)c2nc(CC3CC3)[nH]c2n(CCC)c1=O`, for which the inhibition constant (Ki) was 120 nM at Adenosine receptor A1 [1] and 1200 nM on Adenosine A2 receptor [2]. As for `CCCn1c(=O)c2nc(C3CCC4CCCC43)[nH]c2n(CCC)c1=O` (configuration not stated), the Ki at Adenosine receptor A1 [3] is 5.6 nM; at Adenosine receptor A1 [1], 3.5 nM; at Adenosine A2 receptor [2] it was 330 nM; at Adenosine A2 receptor [9], 0.56 µM. As to `CCCn1c(=O)c2nc(-c3cccn3C)[nH]c2n(CCC)c1=O`, the figures for the inhibition constant Ki at Adenosine receptor A1 [1] and on Adenosine A2 receptor [2] were 140 nM and 6000 nM, respectively. For `CCCn1c(=O)c2nc(-c3cc(S(=O)(=O)[O-])co3)[nH]c2n(CCC)c1=O.[K+]`, the Ki on Adenosine receptor A1 [8] and at Adenosine A2 receptor [9] was over 10 µM throughout.

`CCCn1c(=O)c2nc(C(C)(C)CC)[nH]c2n(CCC)c1=O`: the figures for the inhibition constant Ki on Adenosine receptor A1 [1] and on Adenosine A2 receptor [2] were 23 nM and 1000 nM, respectively. With `CCCn1c(=O)c2nc(-c3cc4ccccc4n3C)[nH]c2n(CCC)c1=O`, the inhibition constant (Ki) at Adenosine receptor A1 [1] and at Adenosine A2 receptor [2] was over 100000 nM each time. Consider `CCC(C)(C)Nc1ncnc2c1ncn2C1O[C@H](CO)[C@@H](O)[C@H]1O` (some centres not stated), for which the affinity on Adenosine receptor A1 [3] corresponds to a Ki of 16 nM. Consider `CCCn1c(=O)c2nc(C3(C)CCCCC3)[nH]c2n(CCC)c1=O`, for which the Ki was 11 nM at Adenosine receptor A1 [1] and 1200 nM at Adenosine A2 receptor [2]. Taken in the same sequence, the figures for `CCCn1c(=O)c2nc(CC(C)(C)C)[nH]c2n(CCC)c1=O` were 49 nM and 6000 nM.
